Tests used:
Procathepsin L = Procathepsin L (Homo sapiens, UniProt P07711); assay: Inhibition of human cathepsin L using Z-Phe-Arg-AMC as substrate after 30 mins by spectromicrofluorimetric method
Outline: (§1)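 Enzyme (0.5 nM) preincubated 30 min at 37 °C with inhibitor (0-250 nM) in 0.1 M sodium acetate pH 5.5, 2 mM DTT, 0.01% Brij35. Residual activity on Z-Phe-Arg-AMC at 2.5, 5 and 10 µM, fluorescence ex 350/em 460 nm. IC50 averaged from slopes. Triplicate, repeated three times.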

Cathepsin B = Cathepsin B (Homo sapiens, UniProt P07858); assay: Inhibition of human cathepsin B using Z-Phe-Arg-AMC as substrate after 30 mins by spectromicrofluorimetric method; outline: as §1
Cathepsin S = Cathepsin S (Homo sapiens, UniProt P25774); assay: Inhibition of human cathepsin S using Z-LR-AMC as substrate after 30 mins by spectromicrofluorimetric method
Outline: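 Cathepsin S (0.5 nM) preincubated 30 min at 37 °C with inhibitor (0-250 nM) in 0.1 M sodium acetate pH 5.5 containing 2 mM DTT and 0.01% Brij35. Residual activity read with Z-LR-AMC at 2.5, 5 and 10 µM, fluorescence ex 350/em 460 nm. IC50 averaged from slopes. Triplicate, repeated three times.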

Cathepsin K = target: T1, Cathepsin K (Homo sapiens, UniProt P43235); assay: Inhibition of human cathepsin K expressed in Pichia pastoris using Z-Phe-Arg-AMC as substrate after 30 mins by spectromicrofluorimetric method; outline: as §1
T1 sequence (P43235 whole entry): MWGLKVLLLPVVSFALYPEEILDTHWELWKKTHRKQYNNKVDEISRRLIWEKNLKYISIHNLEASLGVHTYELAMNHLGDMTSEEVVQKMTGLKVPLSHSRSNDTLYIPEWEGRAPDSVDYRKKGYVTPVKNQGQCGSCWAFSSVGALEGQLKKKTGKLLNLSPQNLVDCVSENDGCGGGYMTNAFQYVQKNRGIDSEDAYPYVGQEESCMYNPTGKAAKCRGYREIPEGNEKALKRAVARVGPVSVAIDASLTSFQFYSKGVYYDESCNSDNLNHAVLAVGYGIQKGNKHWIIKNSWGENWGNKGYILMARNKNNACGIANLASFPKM

Chain of Cathepsin S (P25774 whole entry): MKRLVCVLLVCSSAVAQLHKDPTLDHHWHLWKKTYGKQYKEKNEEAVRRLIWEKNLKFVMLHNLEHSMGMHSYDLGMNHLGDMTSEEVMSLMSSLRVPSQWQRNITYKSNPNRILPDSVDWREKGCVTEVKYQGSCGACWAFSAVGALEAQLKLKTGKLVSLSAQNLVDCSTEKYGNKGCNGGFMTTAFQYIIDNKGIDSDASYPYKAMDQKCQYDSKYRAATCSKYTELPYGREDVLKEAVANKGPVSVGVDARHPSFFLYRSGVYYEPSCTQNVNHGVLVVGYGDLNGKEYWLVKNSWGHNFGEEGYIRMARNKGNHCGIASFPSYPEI
Chain of Procathepsin L (P07711 whole entry): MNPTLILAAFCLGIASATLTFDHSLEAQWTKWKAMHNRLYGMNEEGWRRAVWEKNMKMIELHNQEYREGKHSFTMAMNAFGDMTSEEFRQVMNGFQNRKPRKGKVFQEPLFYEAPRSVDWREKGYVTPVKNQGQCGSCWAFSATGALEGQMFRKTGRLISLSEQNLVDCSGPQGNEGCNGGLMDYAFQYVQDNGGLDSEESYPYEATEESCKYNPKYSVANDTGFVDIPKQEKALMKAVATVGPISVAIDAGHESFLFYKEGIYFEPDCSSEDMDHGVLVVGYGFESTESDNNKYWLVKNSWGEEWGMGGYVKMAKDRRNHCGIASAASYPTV

Row | SMILES | IC50 (Procathepsin L) [nM] | IC50 (Cathepsin B) [nM] | IC50 (Cathepsin S) [nM] | IC50 (Cathepsin K) [nM]
1 | N#Cc1ccc(Nc2nc(C#N)nc(NC3CCCCC3)n2)cc1 |  |  | 23 | 67
2 | N#Cc1ccc(Nc2nc(C#N)nc(N3CCNCC3)n2)cc1 | 113 | 57 |  | 28
3 | N#Cc1nc(NC[C@H](O)c2ccccc2)nc(N2CCNCC2)n1 | 45 | 136 | 23 | 68
4 | N#Cc1nc(NC[C@H](O)c2ccccc2)nc(NC2CCCCC2)n1 |  |  | 23 | 70
5 | N#Cc1nc(Nc2ccc(C(F)(F)F)cc2)nc(NC2CCCCC2)n1 |  |  | 102 | 34
6 | N#Cc1nc(NCCc2ccccc2)nc(NC2CCCCC2)n1 |  |  | 23 | 80
7 | N#Cc1nc(Nc2ccc(C(F)(F)F)cc2)nc(N2CCNCC2)n1 |  |  | 23 | 28
8 | Cc1cccc(CNc2nc(C#N)nc(NC3CCCCC3)n2)c1 |  |  | 23 | 60

Now those with a lower IC50 (Cathepsin K), led by results:

Row | IC50 (Procathepsin L) [nM] | IC50 (Cathepsin B) [nM] | IC50 (Cathepsin S) [nM] | IC50 (Cathepsin K) [nM] | SMILES
9 | 226 |  | 136 | 23 | COc1ccc(Nc2nc(C#N)nc(NC3CCCCC3)n2)cc1
10 |  | 57 | 17 | 23 | Cc1cccc(CNc2nc(C#N)nc(N3CCNCC3)n2)c1
11 | 17 | 34 | 17 | 17 | N#Cc1nc(Nc2cccc([N+](=O)[O-])c2)nc(N2CCNCC2)n1
12 | 136 |  | 90 | 17 | N#Cc1nc(Nc2ccc([N+](=O)[O-])cc2)nc(NC2CCCCC2)n1
13 | 17 |  | 23 | 17 | N#Cc1nc(Nc2ccc([N+](=O)[O-])cc2)nc(N2CCNCC2)n1
14 | 23 | 79 | 28 | 17 | N#Cc1nc(Nc2cccc([N+](=O)[O-])c2)nc(NC2CCCCC2)n1
15 | 17 | 45 | 17 | 17 | COc1ccc(Nc2nc(C#N)nc(N3CCNCC3)n2)cc1

Source: ChEMBL document CHEMBL3861957, “Straightforward synthesis of 2,4,6-trisubstituted 1,3,5-triazine compounds targeting cysteine cathepsins K and S” (Eur J Med Chem, 2016)
